How the values were obtained:
RAW264.7 [1] = assay: Antiinflammatory activity against LPS induced mouse RAW264.7 cells assessed as decrease in TNFalpha production at 50 uM after 24 hrs by ELISA; assay type: functional; parameters: scale not given: the % may be the effect or the level left
How it was run: (§1)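 RAW264.7 cells seeded at 5 × 10^3 per well and held 24 h at 37 °C, 5% CO2. Test compound given at 50 μM together with LPS 1 μg mL−1. Untreated cells were the blank, and LPS + DMSO (0.1% v/v final) was the negative control. IL-6, PGE-2 and TNF-α in the medium were measured by ELISA kits 24 h after treatment.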

RAW264.7 [2] = assay: Antiinflammatory activity against LPS induced mouse RAW264.7 cells assessed as decrease in IL6 production at 50 uM after 24 hrs by ELISA; assay type: functional; parameters: scale not given: the % may be the effect or the level left; how it was run: as §1
RAW264.7 [3] = assay: Antiinflammatory activity against LPS induced mouse RAW264.7 cells assessed as decrease in PGE2 production at 50 uM after 24 hrs by ELISA; assay type: functional; parameters: scale not given: the % may be the effect or the level left; how it was run: as §1
RAW264.7 [4] = assay: Antiinflammatory activity in LPS-induced mouse RAW264.7 cells assessed as inhibition of NO production at 20 uM pretreated for 2 hrs followed by LPS stimulation and measured after 24 hrs by Griess reagent based assay; assay type: functional; parameters: scale not given: the % may be the effect or the level left; settings: time 26 hrs
How it was run: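 RAW264.7 cells pretreated with compound for 2 h, then stimulated with LPS 1 μg mL−1 for 24 h. Culture medium was mixed 1:1 with Griess reagent and held 10 min at room temperature. Absorbance at 540 nm was read as the NO indicator.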

[5] = biological target: T1, Prostaglandin G/H synthase 2 (Homo sapiens) (UniProt P35354); assay: Inhibition of COX-2 in human whole blood at 8 uM incubated for 24 hrs by immunoassay relative to control; assay type: tissue-based
T1 sequence (whole entry): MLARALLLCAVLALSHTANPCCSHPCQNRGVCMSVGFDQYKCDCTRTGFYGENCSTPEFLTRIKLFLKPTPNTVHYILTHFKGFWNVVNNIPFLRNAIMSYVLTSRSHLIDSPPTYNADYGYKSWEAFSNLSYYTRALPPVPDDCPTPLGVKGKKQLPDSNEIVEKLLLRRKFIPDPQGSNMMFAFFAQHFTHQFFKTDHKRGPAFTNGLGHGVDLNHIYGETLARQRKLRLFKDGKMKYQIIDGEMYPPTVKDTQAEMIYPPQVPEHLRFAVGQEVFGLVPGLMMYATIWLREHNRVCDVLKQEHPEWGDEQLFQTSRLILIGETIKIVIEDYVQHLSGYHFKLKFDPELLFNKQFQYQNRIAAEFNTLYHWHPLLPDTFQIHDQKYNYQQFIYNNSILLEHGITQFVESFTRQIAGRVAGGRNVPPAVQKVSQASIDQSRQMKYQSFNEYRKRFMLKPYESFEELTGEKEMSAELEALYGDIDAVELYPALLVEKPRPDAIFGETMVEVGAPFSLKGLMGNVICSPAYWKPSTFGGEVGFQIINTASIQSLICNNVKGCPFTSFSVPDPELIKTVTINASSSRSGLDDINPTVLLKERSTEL

Rattus norvegicus = assay: Antiinflammatory activity against carrageenin-induced rat paw edema at 10 mg/kg, po pretreated with carrageenin for 1 hr followed by compound addition and measured after 3 hrs; assay type: functional

| SMILES | Activity (RAW264.7 [1]) | Activity (RAW264.7 [2]) | Activity (RAW264.7 [3]) | Activity (RAW264.7 [4]) | inhibition [5] | Activity (Rattus norvegicus) |
| --- | --- | --- | --- | --- | --- | --- |
| Cc1ccc(-c2cc(C(F)(F)F)nn2-c2ccc(S(N)(=O)=O)cc2)cc1 [CELECOXIB] | 75% | 83% | 69% | – | – | – |
| COc1cc(/C=N/C2=NNC(=O)C2c2ccc(Cl)nn2)cc(OC)c1OC (stereo unspecified) | 48% | 62% | 44% | – | – | – |
| NC1=NN=C(/N=C/c2ccc(Br)cc2)C1c1ccc(Cl)nn1 (stereo unspecified) | 65% | 65% | 60% | 53% | – | – |
| Cc1ccc(-c2cc(C(F)(F)F)nn2C2=NNC(Cl)C=C2)cc1 (stereo unspecified) | – | – | – | – | 78% | – |
| Cc1cc(C)n(-c2ccc(=O)n(CC(=O)NCc3ccccc3)n2)n1 | – | – | – | – | – | 84% |
| COc1cc(/C=N/C2=NN=C(N)C2c2ccc(Cl)nn2)cc(OC)c1OC (stereo unspecified) | 70% | 78% | 64% | 70% | – | – |

Reference: ChEMBL document CHEMBL5576156, “New pyrazole-pyridazine hybrids as selective COX-2 inhibitors: design, synthesis, molecular docking, in silico studies and investigation of their anti-inflammatory potential by evaluation of TNF-α, IL-6, PGE-2 and NO in LPS-induced RAW264.7 macrophages” (RSC Med Chem, 2024)
